# Source: PubChem BioAssay (several laboratories)
# ZTA DNA inh: blocks Epstein-Barr virus ZTA, an EBNA-1 counter-screen; 0.15% of 320,000 active; ZTA-DNA binding, fluorescence polarization; AID 2234; inhibition, % at 11 µM; in the data active = inhibition above about 33%
# Target sequence (P03206 whole entry, looked up): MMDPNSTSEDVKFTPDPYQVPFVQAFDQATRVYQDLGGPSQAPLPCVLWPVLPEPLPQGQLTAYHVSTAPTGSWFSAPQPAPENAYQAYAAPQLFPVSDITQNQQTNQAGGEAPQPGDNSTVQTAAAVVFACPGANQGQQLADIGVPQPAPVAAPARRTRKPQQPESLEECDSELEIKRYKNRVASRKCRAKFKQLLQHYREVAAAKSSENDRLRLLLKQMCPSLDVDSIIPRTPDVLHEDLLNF
# MEX-5 binding: C. elegans MEX-5 TCR-2 RNA binding activity; MEX-5/FITC-TCR2 RNA binding, fluorescence polarization; stronger effect = lower value; activity score (negative = inhibition of binding), % at 10 µM; 0.38% of 300,000 active;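 active = inhibition past about -25% in most replicates, and total fluorescence under double the plate's negative control median, limit read from the data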;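 note: 0% = DMSO and -100% = 5 µM competing unlabeled TCR2 RNA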
# NS3 helicase inh: HCV NS3 helicase inhibition; NS3 helicase DNA unwinding, Cy5 molecular beacon fluorescence; inhibition, % at 10.9 µM; 0.56% of 290,000 active; AID 1800;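 active = inhibition above the mean of all tested compounds plus 3 SD, set per campaign, cut at about 35% in these data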;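 note: 0% = DMSO wells and 100% = thioflavine S control wells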
#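 System: HCV NS3 helicase fragment; control set: DMSO and thioflavine S; technique: Cy5 fluorescence at 0 and 60 min, beacon hairpin quenching; reagent: beacon DNA duplex substrate plus ATP; replicates: singlicate; schedule: 1 h reaction at 25 °C, ATP-initiated; medium: MOPS buffer pH 6.5 with MgCl2, DTT, Tween20, BSA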
# core dimer inh: HCV core protein dimerization inhibition. TR-FRET GST/Flag-core106 dimerization, 1536-well. inhibition, % at 5 µM. 0.33% of 300,000 active;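 active = inhibition above the mean of all tested compounds plus 3 SD, set per screening campaign, cut at about 45% in these data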
#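 test system = GST/Flag-tagged HCV core106 proteins | probe or stimulus = Eu donor and XL665 acceptor anti-tag antibodies | times = compound-protein-antibody incubation 4 h at 22.5 °C | signal = TR-FRET, excitation 340 nm, emission 617 and 671 nm | measure = percent inhibition of core106 dimerization signal | controls = wells lacking GST-core106 and wells with excess unlabelled core106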
# EBNA-1 inh: blocks EBNA-1 binding to DNA | EBNA-1 DNA binding, fluorescence polarization | inhibition, % at 14.8 µM | 0.34% of 300,000 active | AID 1950; in the data active = inhibition above about 28%
# EBV gp42 block: inhibitors of Epstein-Barr virus glycoprotein 42; inhibition, % (tested at 21.74 µM); AID 1085; 0.42% of 220,000 active; Fluorescence polarization binding assay, mP read-out; Q1HVG2; in the data active = inhibition above about 50%
# Target sequence (Q1HVG2 whole entry, looked up): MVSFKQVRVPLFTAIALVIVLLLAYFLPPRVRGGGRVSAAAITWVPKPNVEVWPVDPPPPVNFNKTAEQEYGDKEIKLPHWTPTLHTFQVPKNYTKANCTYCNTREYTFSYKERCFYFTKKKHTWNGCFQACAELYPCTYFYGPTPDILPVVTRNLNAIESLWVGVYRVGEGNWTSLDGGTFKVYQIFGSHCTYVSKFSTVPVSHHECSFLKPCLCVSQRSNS
# An asterisk follows results filed as active; . = not tested or not shown; + = active, no number. This is a sample that favours compounds with a hit; in the whole collection about 1.7% have one here.
SMILES,ZTA DNA inh,MEX-5 binding,NS3 helicase inh,core dimer inh,EBNA-1 inh,EBV gp42 block
CCCn1c(=N)c(C(=O)NCC2CCCO2)cc2c(=O)n3cccc(C)c3nc21 (stereo unspecified),-7,-27*,11,-5,-4,-5
COC(=O)c1ccccc1NC(=O)c1ccc2c(c1)OCCCO2,-2,0,-14,-4,1,.
Cc1nnc(N2C(=O)C(=O)/C(=C(/O)c3ccc4c(c3)OCCO4)C2c2ccc([N+](=O)[O-])cc2)s1 (stereo unspecified),-8,-1,24,48*,-6,.
C/C(=N\NC(=O)c1nnn(-c2nonc2N)c1-c1cccs1)c1cccc(O)c1,3,-63*,-4,1,3,.
O=C1C2CC=C(Cl)CC2C(=O)N1CCc1ccccc1 (stereo unspecified),5,-34*,13,8,5,25
Cn1cccc1CC(=O)N/N=C/c1ccc(Cl)cc1,16,1,0,12,5,-7
COc1ccc(N)c2c1C(=O)c1ccccc1C2=O,9,-1,2,-63,7,1
O=C(Nc1ccc(-c2nc3ccccc3s2)cc1)C1=COCCO1,1,-1,3,0,43*,-5
CCc1ccc(NC(=O)c2ccc3c(c2)C(=O)N(Cc2ccco2)C3=O)cc1,11,-2,31,56*,17,-13
C[C@H](NC(=O)[C@@H]1CSC2c3ccccc3C(=O)N21)C(=O)NCc1c(F)cccc1Cl (stereo partly specified),-4,-2,-8,2,-6,.
C[C@@H]1Cc2c(O)c(O)cc(O)c2C(=O)O1,7,-45*,.,-5,-2,-1
CCN(CC)C(=O)c1cccc(NC(=O)c2ccccc2OCc2c(C)noc2C)c1,0,.,.,.,.,.
O=C(CN1C(=O)/C(=C/c2cccc(Br)c2)SC1=S)NC1=NCCS1,8,-22,14,50*,25,-36
Cc1ccc(NC(=O)C(=O)NCCc2c[nH]c3ccccc23)cc1C,-8,-2,-4,4,5,-15
O=C(Nc1nccs1)c1cc(-c2ccco2)nc2ccccc12,9,-1,18,84*,-3,33
O=c1cc(-c2ccccc2Cl)oc2c(NS(=O)(=O)c3cc(Cl)cc(Cl)c3O)ccc(O)c12,16,-55*,13,22,24,7
Cc1nnc(N2C(=O)C(O)=C(C(=O)c3ccco3)C2c2ccc(C(C)C)cc2)s1 (stereo unspecified),8,-27*,32,-1,-3,72*
COc1ccc(-c2cn[nH]c2-c2ccc(OCC(=O)NN)cc2O)cc1OC,-14,-46*,22,-5,-1,.
CCOC(=O)c1sc(NC(=O)Cn2nnc3sc4c(c3c2=O)CCC(C(C)(C)C)C4)nc1C (stereo unspecified),-20,1,12,46*,-10,-17
CCN(CC)CCCC(C)Nc1c2ccc(Cl)cc2nc2ccc(OC)cc12 (stereo unspecified),.,.,21,.,.,118*
COc1cccc(NC(=O)CN(C)C(=O)c2oc3c(ccc4ccccc43)c2C)c1,4,4,.,5,3,.
NC(=O)C1CCCN(CC(=O)Nc2cc(S(=O)(=O)N3CCOCC3)ccc2N2CCCC2)C1 (stereo unspecified),18,.,.,.,.,.
COc1ccccc1C(=O)N/C(=C\c1ccc(Br)cc1)C(=O)NCCO,-4,0,5,2,-15,-2
CNc1cncc(C(=O)O)c1,-19,-1,6,-4,42*,-9
CC(C)(C)N1CC(c2nc3ccccc3n2CCOc2ccccc2)CC1=O (stereo unspecified),-7,0,-3,1,-13,67*
SMILES,ZTA DNA inh,MEX-5 binding,NS3 helicase inh,core dimer inh,EBNA-1 inh,EBV gp42 block
COc1cccc(-n2c(C)c3c(OC)cccc(=O)c3c2C)c1,3,-5,17,52*,4,3
Cc1ccc(NC(=O)CNC(=O)C2CCCCC2)nc1,-4,-2,.,0,-4,.
COc1cc(C2Nc3c(F)cccc3C3C=CCC32)cc(Br)c1OC (stereo unspecified),3,1,27,46*,3,2
N#C/C(=C\c1ccc(O)c(O)c1)C(=O)Nc1cccc2ncccc12,8,6,9,65*,-6,.
CC1CC(Nc2cccc(O)c2)=CC(=O)O1 (stereo unspecified),10,-3,2,-14,5,-31
CCOc1ccccc1/C=N/NC(=O)C[n+]1ccccc1,-4,.,.,.,.,.
O=C(NCc1ccccc1)C1=C[C@@H](c2ccccc2)C[C@@H](OCc2ccc(CO)cc2)O1,0,2,-6,9,2,1
COc1cccc2cc(-c3nc(-c4cccs4)cs3)c(=O)oc12,-3,-23,11,51*,-9,27
Cc1ccc(S(=O)(=O)Nc2ccccc2C(=O)N2CCCCC2C)c(C)c1NS(C)(=O)=O (stereo unspecified),-12,0,25,-19,-9,.
CCn1c(SCC(=O)N/N=C/c2ccc(C)s2)nc2ccccc21,13,0,-3,0,6,16
CC(/C=C1\SC(=S)N(NS(=O)(=O)c2ccccc2)C1=O)=C\c1ccccc1,19,0,31,7,9,10
CCOc1ccc(NC(=O)C(CC(=O)O)Cc2ccc(C)cc2)cc1 (stereo unspecified),.,-1,10,.,.,.
COCCn1c(=NC(=O)c2cc3ccccc3oc2=O)sc2cc(S(N)(=O)=O)ccc21,6,3,6,7,14,-3
O=C(CCN1C(=O)/C(=C/c2ccc(Cl)cc2)SC1=S)Nc1cccc(C(=O)O)c1,2,-2,21,20,2,.
CN(CCN1CCOCC1)C(=O)c1cc(COc2ccc(F)c(F)c2)on1,15,-1,-4,5,-7,.
CN(CC(=O)NCc1ccccn1)S(=O)(=O)c1ccc(Br)cc1,5,-26*,3,1,1,0
Oc1ccc(/C=N/NC(=S)Nc2cccnc2)cc1O,-10,-45*,4,-17,-15,4
CCN(CC)c1ccc2cc(-c3nc(-c4ccc(OC)cc4)cs3)c(=O)oc2c1,8,.,13,28,7,92*
CC(=O)NC1=C(N(C)C2CCS(=O)(=O)C2)C(=O)c2ccccc2C1=O (stereo unspecified),-14,0,-26,-14,0,-6
O=S(=O)(NC1CCCCC1)c1ccc(Br)s1,1,0,-5,-2,3,.
